# Phagocytosis inh = blocks phagocytosis by macrophages. J774A.1 macrophage IgG-bead phagocytosis, imaging. inhibition, % at 5 µM. hit rate 0.07% among 110,000. AID 1029;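 active = inhibition above the mean of the plate negative controls plus 5 SD, cut at about 13% in these data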;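 note: phagocytic index as fraction of beads internalized from green versus red external bead signal; plate controls were DMSO negative control for no effect and cytochalasin-D positive control for full effect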
# DAT uptake mod = modulates human dopamine transporter uptake under cocaine; LLC-PK1 hDAT cells, [14C]-dopamine uptake with cocaine IC80; actives deviate in either direction; B-score at 10 µM; hit rate 1.3% among 110,000; AID 449768;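 active = Z score or B-score, a plate-position-corrected score, falls beyond the plate's 99.7% confidence bounds, in either direction; inactive = both scores lie inside the 99.7% bounds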;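 note: scored against the spread of the other compound wells on the same plate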
# Measles CPE = protection of cells from measles virus; Measles virus-infected cells, CPE protection, absorbance; protection (pct of control), % at 4 µM; hit rate 1.5% among 140,000; AID 841; in the data active = protection mostly above about 24%, no sharp cut-off; inactive = mostly below about 26%
# Cav3 T inh = blocks human Cav3.2 T-type calcium channel; O95180; Cav3.2-expressing cells, Fluo-4 calcium fluorescence FDSS; hits give low values; B-score at 10 µM; hit rate 4% among 100,000; AID 449739;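 active = single-dose well whose peak fluorescence ratio is a statistical outlier from its plate by either plate-standardised score or position-corrected B-score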
# HIV Rev-RRE inh = disrupts HIV-1 Rev binding to RRE RNA | P05866 | Rev peptide-RRE RNA binding, FRET | inhibition, % at 8 µM | hit rate 0.79% among 97,000 | AID 704;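 active = inhibition above the screen-wide mean plus 3 SD, cut at about 35% in these data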;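 note: 0% = median DMSO wells and 100% = median Neomycin B control wells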
#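 Test system: Cy5-tagged RRE RNA duplex with fluorescein-tagged Rev peptide; Probe or stimulus: labelled Rev peptide; Schedule: 5 min preincubation and 15 min binding, 25 °C; Signal: FRET fluorescence readout; Evaluation: % inhibition from 671/540 nm acceptor-to-donor ratio, scaled between controls; Control set: DMSO and neomycin B.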
# PTK2B oligo ant = blocks oligomerization of human Pyk2 in cells. Q14289. Q293 cells, Pyk2 FERM NanoBiT luminescence; hits give low values. z-score (the deposit names both 25 µM and 10 µM). hit rate 0.83% among 99,000;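 active = Z-score of -3 or lower, scaled per plate to the spread of control and sample wells; inactive = z-score above -3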;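 note: negative z-score means lost luminescence so less FERM oligomerization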
# Target sequence (Q14289 whole entry, looked up): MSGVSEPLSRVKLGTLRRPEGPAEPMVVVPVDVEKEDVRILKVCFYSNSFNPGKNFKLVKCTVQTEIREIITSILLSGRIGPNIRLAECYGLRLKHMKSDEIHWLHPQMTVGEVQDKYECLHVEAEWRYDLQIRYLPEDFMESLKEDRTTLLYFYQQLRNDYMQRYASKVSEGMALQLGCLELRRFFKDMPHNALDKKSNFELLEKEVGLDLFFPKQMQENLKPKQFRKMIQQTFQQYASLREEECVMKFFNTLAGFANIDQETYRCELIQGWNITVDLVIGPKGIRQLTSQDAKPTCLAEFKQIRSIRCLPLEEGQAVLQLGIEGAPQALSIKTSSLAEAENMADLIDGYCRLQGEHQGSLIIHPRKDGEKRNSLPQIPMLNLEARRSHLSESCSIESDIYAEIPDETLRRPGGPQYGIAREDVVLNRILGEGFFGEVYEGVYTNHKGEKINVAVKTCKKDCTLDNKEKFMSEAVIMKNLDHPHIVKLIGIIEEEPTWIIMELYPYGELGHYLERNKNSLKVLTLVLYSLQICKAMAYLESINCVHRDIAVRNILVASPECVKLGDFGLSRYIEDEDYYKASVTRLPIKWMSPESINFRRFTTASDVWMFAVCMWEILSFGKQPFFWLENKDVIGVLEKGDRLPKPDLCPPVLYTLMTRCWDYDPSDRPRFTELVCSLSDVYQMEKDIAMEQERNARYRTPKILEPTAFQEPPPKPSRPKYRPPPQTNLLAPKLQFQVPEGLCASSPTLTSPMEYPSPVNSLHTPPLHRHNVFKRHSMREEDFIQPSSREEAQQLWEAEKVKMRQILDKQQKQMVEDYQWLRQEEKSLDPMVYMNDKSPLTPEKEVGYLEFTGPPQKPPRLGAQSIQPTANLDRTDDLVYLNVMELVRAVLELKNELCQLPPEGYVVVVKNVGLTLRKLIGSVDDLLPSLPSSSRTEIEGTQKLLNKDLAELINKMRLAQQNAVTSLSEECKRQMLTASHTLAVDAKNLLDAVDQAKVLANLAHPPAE
# * hit, by the source's call; . = no result given. Rows were chosen to be rich in hits. Some 5.9% of all compounds tested hit in one or more screens of this group.
SMILES,Phagocytosis inh,DAT uptake mod,Measles CPE,Cav3 T inh,HIV Rev-RRE inh,PTK2B oligo ant
CC(NC(=O)c1ccccc1NS(C)(=O)=O)c1ccccc1 (configuration not stated),-1,-1.1,18,-0.81,5,0.72
CCN(CC)c1ccc(C=N/C(C#N)=C(\N)C#N)cc1,9,0.039,.,-0.083,53*,-1.2
CC(C)N=c1cc2n(-c3ccc(Cl)cc3)c3ccccc3nc-2cc1Nc1ccc(Cl)cc1,.,-1.2,.,-3.9*,.,.
CCCCC1=CC2=C(c3ccco3)C(=O)C(C)(OC(=O)c3ccc(OC)cc3)C(=O)C2=CN1C1CCCCC1 (configuration not stated),.,0.98,.,-0.83,.,.
CCCN(CCC)S(=O)(=O)c1ccc(C(=O)NNc2nc(-c3ccccc3)c3cc(Br)ccc3n2)cc1,5,.,4,.,.,0.17
Cc1ccc(S(=O)(=O)N2CCOCC2)cc1C(=O)N1c2ccccc2Sc2ccccc21,0,0.14,10,-4.2*,9,-1.1
Cc1ccc(NC(=O)c2sc3nc4c(c(-c5ccco5)c3c2N)CCC4)cc1,-1,1.1,16,-2.2,18,0.67
Cc1ccsc1/C=N/NC(=O)CSCc1ccc(Cl)cc1,1,-0.02,7,-5.2*,12,-0.62
c1ccc(COc2ccc(OCCN3CCCCC3)cc2)cc1,1,.,2,.,.,.
CCN1C(c2ccccc2)=C(c2ccccc2)S/C1=C\C=C1/SC(=S)N(C)C1=O,.,0.59,.,-1.4,23,1.1
O=C(CSc1nc2ccccc2c(=O)n1CCCN1CCOCC1)Nc1cccc(S(=O)(=O)N2CCCCCC2)c1,2,.,8,.,.,.
Cc1ccc(SCCNC(=O)/C=C/c2ccccc2Cl)cc1,-2,0.21,2,-2.8*,15,-0.52
O=C1CC(N2CCC(O)(c3ccc(Br)cc3)CC2)C(=O)N1c1ccc(Cl)cc1 (configuration not stated),.,.,21,.,.,.
Cc1ccc(C(=O)NCC2(c3ccccc3)CCCC2)cc1,.,1.1,4,-3.9*,5,0.56
CC(C)(C)OC(=O)N[C@@H](CCCCNC(=O)OCc1ccccc1)c1nnc([C@H](CCCCNC(=O)OCc2ccccc2)NC(=O)OC(C)(C)C)o1,.,0.77,.,-2.8*,.,.
O=C(Cc1cccs1)N(Cc1cccs1)C1(C(=O)NC2CCCC2)CCCCC1,0,-1.5,16,-8.4*,10,-3.4*
Cc1cccc(-n2c(SCC(=O)N3CC(=O)Nc4ccccc43)nc3ccccc3c2=O)c1C,-16,.,25,.,.,.
COc1ccc2cc3cc(C(=O)NCCN4CCN(c5ccccc5F)CC4)oc3nc2c1,.,-0.2,7,-1.2,8,-3.1*
Cc1cc(Cl)c(S(=O)(=O)Nc2cccc(O)c2)cc1OCC(N)=O,-4,.,3,.,.,.
Cc1ccc(N2C(=O)[C@@H]3[C@H](C2=O)C2CCCN2[C@@H]3C(=O)c2ccccc2)cc1 (some centres not stated),2,-0.31,5,-1.3,.,-0.02
N#Cc1ccc(C2=NC(C(F)(F)F)(C(F)(F)F)c3c(n(Cc4ccco4)c(=O)[nH]c3=O)N2)cc1,.,-1.8,7,-5.9*,8,-0.25
CCN(CC)C(=O)c1sc2nc(-c3cccs3)cc(-c3ccc(Cl)cc3)c2c1N,.,1.2,4,-2.5,14,-1.2
O=C(Cn1c(-c2cscn2)nc2ccccc21)Nc1ccc2ccccc2c1,.,1.8,26,-4.8*,-4,-2.6
CCN(CC)c1nc(N)c2c(N)n(-c3ccccc3C)c(=S)c(C#N)c2c1C#N,0,-0.08,29,0.3,-1,-3.7*
COc1cc2c(cc1NS(=O)(=O)N1CCCC1)oc1ccccc12,-2,1.5,17,-5.6*,16,-2.5
CC1CCC(NC(=O)Cn2c3c(c(-c4ccccc4Cl)cc2=O)CCC3)CC1 (configuration not stated),-1,1.2,1,-5.1*,7,.
CCCC1=C(C(=O)OCC)C(c2c(C)nn(-c3ccccc3)c2Cl)C(C#N)=C(N)O1 (configuration not stated),-1,1.1,1,-5*,9,-1.3
Cc1occc1-c1nnc(SCC(N)=O)n1Cc1ccccc1,1,0.084,9,0.33,7,-0.1
Cn1cccc1Cc1nnc(SCC(=O)Nc2cccc(F)c2)n1CCc1ccccc1,1,2.1*,12,-0.091,.,.
CC(=O)OCC(=O)[C@@]1(O)CC[C@H]2[C@@H]3CCC4=CC(=O)C=C[C@]4(C)[C@@]3(Cl)[C@@H](Cl)C[C@@]21C,.,0.96,.,0.9,.,.

# High-throughput results: PubChem, several laboratories
